Results published in ChEMBL document CHEMBL1135814, “Aldisine alkaloids from the Philippine sponge Stylissa massa are potent inhibitors of mitogen-activated protein kinase kinase-1 (MEK-1)” (J Med Chem, 2002).
pIC50: −log10 of the molar value.

Legend:
LoVo = assay: Inhibition of human adenocarcinoma cell line LoVo proliferation; assay type: functional, cell-based
How it was run: (§1)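 Cells grown in RPMI 1640 with 10% fetal bovine serum, L-glutamine and penicillin/streptomycin. Compounds from 100% DMSO stocks were diluted in complete medium and applied at varying concentrations. Growth inhibition was read by sulforhodamine B staining, reported as IC50.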

Caco-2 = assay: Inhibition of human adenocarcinoma cell line Caco-2 proliferation; assay type: functional, cell-based; how it was run: as §1
[1] = target: Serine/threonine-protein kinase RAF and Dual specificity mitogen-activated protein kinase kinase 1 (Raf/MEK) (Homo sapiens, UniProt P04049+Q02750); assay: Inhibition of kinase activity of Raf/MEK/ERK kinase cascade in ELISA; assay type: protein assay
[2] = target: Dual specificity mitogen-activated protein kinase kinase 1 (Homo sapiens, UniProt Q02750); assay: Inhibition of MEK1 phosphorylation by activated human recombinant Raf
Sequence of Dual specificity mitogen-activated protein kinase kinase 1 (Q02750 whole entry): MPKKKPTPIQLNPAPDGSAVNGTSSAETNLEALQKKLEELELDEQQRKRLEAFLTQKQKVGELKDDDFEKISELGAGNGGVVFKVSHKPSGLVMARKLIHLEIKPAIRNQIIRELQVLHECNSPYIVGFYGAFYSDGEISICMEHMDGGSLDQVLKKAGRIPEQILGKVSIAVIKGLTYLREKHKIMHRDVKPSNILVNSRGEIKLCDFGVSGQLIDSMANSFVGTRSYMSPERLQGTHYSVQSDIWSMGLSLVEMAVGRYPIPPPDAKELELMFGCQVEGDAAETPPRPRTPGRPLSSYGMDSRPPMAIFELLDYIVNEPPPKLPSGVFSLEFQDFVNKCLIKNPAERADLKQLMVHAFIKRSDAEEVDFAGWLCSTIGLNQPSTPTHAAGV

pIC50 (LoVo)	pIC50 (Caco-2)	IC50 [1]	pIC50 [2]	Structure (SMILES)
6.23	< 5.41	–	–	NC1=N/C(=C2\CCNC(=O)c3[nH]c(Br)cc32)C(=O)N1
< 5.00	< 5.00	> 2.5 µM	< 5.60	O=C1CCNC(=O)c2[nH]ccc21 [ALDISIN]
< 5.00	< 5.00	> 2.5 µM	< 5.60	NC(=O)c1cc(Br)c(Br)[nH]1
7.30	< 5.00	–	–	CSCC[C@H](NC(=O)c1ccc(NC[C@@H](N)CS)cc1-c1ccccc1)C(=O)O
6.15	< 5.11	–	–	NC1=NC(=O)/C(=C2\CCNC(=O)c3[nH]c(Br)cc32)N1 [HYMENIALDISINE]
< 5.00	< 5.00	> 2.5 µM	< 5.60	Nc1ncc(/C=C/CNC(=O)c2cc(Br)c(Br)[nH]2)[nH]1 [OROIDIN]
< 5.00	< 5.00	0.881 µM	< 5.60	NC1=N/C(=C2/CCNC(=O)c3[nH]ccc32)C(=O)N1 [DEBROMOHYMENIALDISINE]
< 5.00	< 5.00	–	–	O=C1CCNC(=O)c2[nH]c(Br)cc21
< 5.00	< 5.00	1.288 µM	< 5.60	Nc1nc(C2CCNC(=O)c3[nH]c(Br)c(Br)c32)c[nH]1 (stereo not drawn)
